Laboratory results taken from ChEMBL document CHEMBL2057097, “Synthesis and biological evaluation of rebeccamycin analogues modified at the imide moiety” (Bioorg Med Chem Lett, 2012).

Assays:
[1] = test system: NCI-H460; test: Cytotoxicity against human NCI-H460 cells after 72 hrs by sulforhodamine B assay; format: functional, cell-based; conditions: NCI-H460, 72 h
In short: (§1)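 Cells seeded (A2780 2000, H460 1500, GLC-4 1500 per well), incubated 24 h at 37 °C, 5% CO₂. Compounds from DMSO diluted in saline, tested over 0.001 to 10 range. 24 h exposure, two PBS washes, then 72 h in drug-free medium. Viability by SRB; IC50 from survival-versus-concentration curve against untreated control.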

[2] = test system: A2780; test: Cytotoxicity against human A2780 cells after 72 hrs by sulforhodamine B assay; format: functional, cell-based; conditions: A2780, 72 h; in short: as §1
[3] = test system: A2780; test: Ratio of IC50 for edotecarin to compound IC50 for human A2780 cells after 72 hrs by sulforhodamine B assay; format: functional
[4] = Cytotoxicity against human GLC4 cells after 72 hrs by sulforhodamine B assay; format: functional, cell-based; conditions: GLC4, 72 h; in short: as §1
[5] = test system: Mus musculus; test: Toxicity in athymic Harlan mouse xenografted with human A2780 cells assessed as mortality at 90 mg/kg, iv administered Q4D for 4 weeks; format: organism-based; set-up: dose 90 mg/kg, route intravenous; conditions: in vivo, 672 h
In short: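 Female athymic nude mice (6–8 weeks old, five per group) received 10 × 10⁶ A2780 cells s.c. in the right flank, suspended in 0.9% NaCl. Dosing began at tumours of about 50 mm³. The drug was dissolved in sterile water for injection, diluted in saline just before use, and given i.v. q4dx4 (twice weekly) at 10 ml/kg. Read-out was deaths out of total mice.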

[6] = test system: A2780; test: Antitumor activity against human A2780 cells xenografted in athymic harlan mouse assessed as tumor volume inhibition at 90 mg/kg, […] Q4D for 4 weeks; format: functional; conditions: A2780, 672 h
In short: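 Female athymic nude mice, 6–8 weeks old, five per group, implanted s.c. in right flank with A2780 cells (10 × 10⁶ cells/flank in 0.2 ml 0.9% NaCl). Treatment began at tumours approximately 50 mm³. Compound dissolved in sterile water, diluted in saline, given i.v. q4dx4 at 10 ml/kg. Calliper length/width; TV = width² × length/2. TVI versus controls at nadir of treated group; deaths recorded.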

Row | Structure (SMILES) | IC50 [1] | IC50 [2] | Ratio IC50 [3] | IC50 [4] | Activity [5] | inhibition in vivo at 90 mg/kg [6]
1 | O=C1c2c(c3c4ccc(O)cc4n([C@@H]4O[C@H](CO)[C@@H](O)[C@H](O)[C@H]4O)c3c3[nH]c4cc(O)ccc4c23)C(=O)N1NCC1COCO1 (some centres not stated) | > 1000 nM | 1.7 nM | 3 | 0.8 nM | – | –
2 | O=C1c2c(c3c4ccc(O)cc4n([C@@H]4O[C@H](CO)[C@@H](O)[C@H](O)[C@H]4O)c3c3[nH]c4cc(O)ccc4c23)C(=O)N1NC1COCOC1 | > 250 nM | 0.7 nM | 10 | 0.7 nM | Non-toxic | 99.7%
3 | O=C1c2c(c3c4ccc(O)cc4n([C@@H]4O[C@H](CO)[C@@H](O)[C@H](O)[C@H]4O)c3c3[nH]c4cc(O)ccc4c23)C(=O)N1N1CCOCC1 | > 1000 nM | 54 nM | – | 90 nM | – | –
4 | O=C1c2c(c3c4ccc(O)cc4n([C@@H]4O[C@H](CO)[C@@H](O)[C@H](O)[C@H]4O)c3c3[nH]c4cc(O)ccc4c23)C(=O)N1NC(CO)CO [EDOTECARIN] | 193 nM | 6.5 nM | – | 0.8 nM | Non-toxic | 99.8%
5 | O=C1c2c(c3c4ccc(O)cc4n([C@@H]4O[C@H](CO)[C@@H](O)[C@H](O)[C@H]4O)c3c3[nH]c4cc(O)ccc4c23)C(=O)N1NC1C(O)CCCC1O (some centres not stated) | > 250 nM | 90 nM | – | 101 nM | – | –
6 | CC[C@@]1(O)C(=O)OCc2c1cc1n(c2=O)Cc2cc3ccccc3nc2-1 [CAMPTOTHECIN] | 5 nM | 7 nM | – | 10 nM | – | –
7 | COCC(COC)NN1C(=O)c2c(c3c4ccc(O)cc4n([C@@H]4O[C@H](CO)[C@@H](O)[C@H](O)[C@H]4O)c3c3[nH]c4cc(O)ccc4c23)C1=O | > 125 nM | 12.7 nM | – | 3.8 nM | – | –
